Results reported in the EternaBench riboswitch data.

Test system: MS2 coat protein
Assay: apparent Kd, MS2 coat protein; higher = weaker binding; RNA-MaP array; FMN 200 µM where present
In short: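 Designs on Illumina sequencing-chip clusters, transcribed by stalled E. coli RNA polymerase, were exposed to SNAP-549-labelled MS2 coat protein in doubling steps from 0.7 or 1.5 nM up to 3 µM, without and then with constant ligand. The buffer held 100 mM Tris-HCl pH 7.5, 80 mM KCl, 4 mM MgCl2, BSA, DTT, yeast tRNA and Tween-20. Apparent Kd values are medians of filtered per-cluster binding-curve fits to green signal normalised to red-channel RNA signal and control-cluster median Fmax.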

[1] = designed as: OFF switch for flavin mononucleotide, no ligand
[2] = ligand present: flavin mononucleotide, designed as: OFF switch for flavin mononucleotide
[3] = designed as: ON switch for flavin mononucleotide, no ligand
[4] = ligand present: flavin mononucleotide, designed as: ON switch for flavin mononucleotide

Row | Sequence | apparent Kd [1] | apparent Kd [2] | apparent Kd [3] | apparent Kd [4]
1 | CAGCCCUGAGGAUAUCCCUACUUGUACAUGAGGAUCACCCAUGUUCUCCUCCGGGCUUCGGGAGAAGGCAGGUCUC | 15.9 nM | 15.5 nM |  | 
2 | CAGCGAAAGCUGAAUCUGUAGAGAGAGGAUAUACAAGAAUAAAUCCAUACAUGAGGAUCACCCAUGUAGAAGGCUCUCUACAGU | 7.41 nM | 26.6 nM |  | 
3 | CAGCGAUAGCUGAACAAUCUAUCUGAGGAUAUUCAGAAUAAACAUGAGGAUCACCCAUGUAAUUGGGAGAAGGCAGAUAGAUUG |  |  | 9.19 nM | 5.48 nM
4 | CAGCGGAGCCUAGGAUAUGCGACAUGAGGAUCACCCAUGUACGCCAAAACGUCACCAUGGGUCUCGCAGAAGGAGGAAACACUG | 54.7 nM | 24.3 nM |  | 
5 | CAGCGUACCAGAGGAUAUGAUUGUGGGUAAAGAGCGCUUAGGUGGCUACAUGAGGAUCACCCAUGUCAGAAGGCUGGAGUUCAA | 279 nM | 129 nM |  | 
6 | CAGGUAGACUGAGGAUAUACAAUAAACAGCUAGUCUAUCUAGCUGCUCACAUGAGGAUCACCCAUGUAGAAGGCAGUCUGCCUG | 18.7 nM | 45.1 nM |  | 
7 | CAGGUAGACUGAGGAUAUACAAUAAGACCUAGUCUAUCUAGGUCACUCACAUGAGGAUCACCCAUGUAGAAGGCAGUCUGCCUG | 21.8 nM | 79.7 nM |  | 
8 | CAGGUAGACUGAGGAUAUACAGACCUAGUCUAUCUAGGUCAAGUCCUUACAUGAGGAUCACCCAUGUAGAAGGCAGUCUGCCUG | 19.5 nM | 52.7 nM |  | 
9 | CAGUACUGAGGAUAUACAUGAGGAUCACCCAUGUGCCUAAGGUAGGAUACUACCAUUAGUAGAAGGCAGUACUG | 13.8 nM | 29.6 nM |  | 
10 | CAGUACUGAGGAUAUACAUGAGGAUCACCCAUGUGGUCCAGCUAGGAAACUAGCACGUGUAGAAGGCAGUACUG | 36.1 nM | 56.5 nM |  | 
11 | CAGUACUGAGGAUAUACAUGAGGAUCACCCAUGUGUCCCAGCUAGGAAACUAGCAAAAGUAGAAGGCAGUACUG | 23.6 nM | 538 nM |  | 
12 | CAGUACUGAGGAUAUACAUGAGGAUCACCCAUGUGUUCCAGCUAGGAAUCUAGCAAAAGUAGAAGGCAGUACUG | 25.9 nM | 449 nM |  | 
13 | CAGUGCAAUGUAGGAUAUGCUCAGGAUAACUGAGCAGAAGGACAUGAGGAUCACCCAUGUACUAUGAAAGAUAAUAAAGCACUG | 14.1 nM | 18.3 nM |  | 
14 | CAUAAACAUGAGGAUCACCCAUGUGAGGAUAUGAUAUUACUAGGACGGCUGUAAUCAAUCAGAAGGCACAUCUU | 18.5 nM | 37.5 nM |  | 
15 | CAUAACGGCUGAGGAUAUUGAAUGUGCGUGGACAUGAGGAUCACCCAUGUUCAAGAAGGCAGCAAUUUACUUGGGUCUACCCGC | 40.9 nM | 309 nM |  | 
16 | CAUACCUGUGAAGGAUAUACGUUGUUAGCUACCGUAGAAGGUCACAUGAGGAUCACCCAUGUCAAGGCAAGAACAUGAUCCGAA | 304 nM | 566 nM |  | 
17 | CAUAUGGUAACAGGAUAUAUGAGUCCUACAUGAGGAUCACCCAUGUAGGUGAUCUAACGAGAUUAGUAGAAGGGUUACCAUAUG |  |  | 18.2 nM | 8.98 nM
18 | CAUCAGUGUUAAGGAUAUGGCAGCGGAAGCGCACCAGAAGGUAGCACAUGAGGAUCACCCAUGUGUUCUGGCUUGAGCGUGAUC | 36.5 nM | 75.2 nM |  | 
19 | CAUCCACAUGAGGAUCACCCAUGUCAGGAUAUCGCGCGCGCGUUUUCGGUCUUUCGCGCGAGAAGGGACGACUG | 15.4 nM | 16.3 nM |  | 
20 | CAUCUACAGGGAGGAUAUACAUGAGGAUCACCCAUGUCAUCAUACGAUCUUUCUUUUGUAUGAGUGUAGAAGGCCCAACUACCA | 15.2 nM | 15.2 nM |  | 
21 | CAUGUCCUCACAGGAUAUGCACCACUUUGUGGUGCAGAAGGGUGGAUACAUGAGGAUCACCCAUGUGGACAUGAUAUAUUUAAG |  |  | 708 nM | 58.4 nM

Row | Sequence | apparent Kd [1] | apparent Kd [2] | apparent Kd [3] | apparent Kd [4]
22 | CAUGUCCUCACAGGAUAUGCUGGACUUUGUCCAGCAGAAGGGUGAUAACAUGAGGAUCACCCAUGUGGACAUGAUAUAUUUAAU |  |  | 111 nM | 568 nM
23 | CAUUAAUUAAUUAUAGUAUUUAUACAGGAUAUGUAACAUGAGGAUCACCCAUGUAUACAUGGGAAACAGAAGGGUAUUUAUAGA | 32 nM | 28.8 nM |  | 
24 | CCACCAAUCGAGAAGGGCCCAUGUGCUACAUCGGCAGGAUAUCGACAUGAGGAUCACCCAUGUUGGCGAUCCUUUUUGGCGGAC | 176 nM | 35.9 nM |  | 
25 | CCACGGUAUGUAGGAUAUGCAUAGCAUUGCUAUGCAGAAGGACAUGAGGAUCACCCAUGUAUGUAUUCCAUACUAAUCCCGUGU | 6.29 nM | 5.9 nM |  | 
26 | CCACGUCACAUGAACAUGAGGAUCACCCAUGUAAAUUCUCAUGAGGAUAUGGAUCCUAAUUGGAUCCAGAAGGCGUGGACGUGG |  |  | 1070 nM | 461 nM
27 | CCACGUCACAUGAACAUGAGGAUCACCCAUGUAACUAGACAUGAGGAUAUGGAUCCUAAUUGGAUCCAGAAGGCAUGGACGUGG |  |  | 168 nM | 29.2 nM
28 | CCACGUCCCAUUAACAUGAGGAUCACCCAUGUCAAAAGACAUGAGGAUAUGCAUCCUAAUUGGAUGCAGAAGGCAUGGACGUGG |  |  | 814 nM | 87.1 nM
29 | CCACGUGCUCAGAAGGGCUUUAAACACAAAUUAGCAGGAUAUGAGGACCGGUCGUGACAUGAGGAUCACCCAUGUUUUGUCUAG |  |  | 38.6 nM | 12.2 nM
30 | CCAGAUAUGUGAGGAUAUAGAGUGGAAUACACUCUAGAAGGUAUGUGAGAACAUGAGGAUCACCCAUGUCAUUGAUUAUCUGGA |  |  | 24.7 nM | 24.6 nM
31 | CCAGAUUUCACAGGAUAUAUUGAUGACAUGAGGAUCACCCAUGUACCGGCAGUAGAAGGGUGAACGCUCGUGACCACGUGCGUG |  |  | 253 nM | 134 nM
32 | CCAGCGUAUGUGAGGAUAUGCUGGUCCUUGGAUCAGCAGAAGGCACAUGAGGAUCACCCAUGUGAGAGCGUUGG | 25.7 nM | 197 nM |  | 
33 | CCAGGCUUCGAGAAGGACAUGAGGAUCACCCAUGUGCGUGUGAAGCAGCCGUGAGGCUGCAUCAUGUAGGAUAUCGGAGUCUGC | 77.2 nM | 538 nM |  | 
34 | CCAGUGUUAGGAUAUGAUACUAAUGGAUAGCAUUCCGCAGUUUAGAAGGGACAUGAGGAUCACCCAUGUACGGG | 144 nM | 139 nM |  | 
35 | CCAUAAAUGAUCCAUUUUUACUACAUGAGGAUCACCCAUGUGCAGGAUAUCGUGAAAGUUAAAUACGAGAAGGGCAAGAACUGC | 218 nM | 230 nM |  | 
36 | CCAUCAGCGAACGAUACGAUUGGACAUGAGGAUCACCCAUGUAGAAGGACAGGAGAAUAACGGCUGUAGGAUAUACAUUUAGUG | 58.4 nM | 40.6 nM |  | 
37 | CCAUCAGCGGGCGGAUCGGUUGGACAUGAGGAUCACCCAUGUAGAAGGACCGGUGGAUUCCGGCGGUAGGAUAUACAUUUGGUG | 9.1 nM | 16.3 nM |  | 
38 | CCAUCAGCGGGCGUAUCGGUUGGACAUGAGGAUCACCCAUGUAGAAGGACAGGUGUAUUUCGGCUGUAGGAUAUACAUUUGGUG | 26 nM | 79.9 nM |  | 
39 | CCAUCGAGUGUGAGGAUAUGCUGGUCCAUAGAUCAGCAGAAGGCACAUGAGGAUCACCCAUGUGGAGACGGUGG | 41.7 nM | 332 nM |  | 
40 | CCAUCUUGUCGAGGAUAUAUUAACAUGACAUGAGACACAUGAGGAUCACCCAUGUAUGUUGUUGUAUAGAAGGCGACUACAUGA |  |  | 50.4 nM | 51.2 nM
41 | CCAUGACAAAGUCAUGGUUAACGAACAUGAGGAUCACCCAUGUAGGAUAUGCUACUCAAAGAGUAGCAGAAGGACAUGUGCCUU | 34.3 nM | 259 nM |  | 
